Measurements published in ChEMBL document CHEMBL1629494, “New amino acid esters of salicylanilides active against MDR-TB and other microbes” (Eur J Med Chem, 2010).
≈ marks a conversion by molar mass, not a printed value.

Legend:
Format in all cases: functional
Enterococcus sp. [1] = test: Antibacterial activity against Enterococcus sp. J14365/08 after 48 hrs by broth microdilution method; details: J14365/08, 48 h
Summary of the method: (§1)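 Broth microdilution following […], with twofold compound dilutions in Mueller-Hinton bouillon. Incubated 24 and 48 h at 35 °C in the dark in a humid atmosphere. MIC (IC80) was taken as ≥80% growth reduction versus control, read visually and photometrically.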

Escherichia coli [2] = test: Antibacterial activity against Escherichia coli CCM 4517 after 24 hrs by broth microdilution method; details: CCM 4517, 24 h; summary of the method: as §1
Escherichia coli [3] = test: Antibacterial activity against Escherichia coli CCM 4517 after 48 hrs by broth microdilution method; details: CCM 4517, 48 h; summary of the method: as §1
Klebsiella pneumoniae [4] = test: Antibacterial activity against Klebsiella pneumoniae D11750/08 after 24 hrs by broth microdilution method; details: D11750/08, 24 h; summary of the method: as §1
Klebsiella pneumoniae [5] = test: Antibacterial activity against Klebsiella pneumoniae D11750/08 after 48 hrs by broth microdilution method; details: D11750/08, 48 h; summary of the method: as §1
Candida albicans [6] = test: Antifungal activity against Candida albicans ATCC 44859 after 24 hrs by broth microdilution method; details: ATCC 44859, 24 h
Candida albicans [7] = test: Antifungal activity against Candida albicans ATCC 44859 after 48 hrs by broth microdilution method; details: ATCC 44859, 48 h
Candida tropicalis [8] = test: Antifungal activity against Candida tropicalis 156 after 24 hrs by broth microdilution method; details: Candida tropicalis, 156, 24 h
Candida tropicalis [9] = test: Antifungal activity against Candida tropicalis 156 after 48 hrs by broth microdilution method; details: Candida tropicalis, 156, 48 h
Pichia kudriavzevii [10] = test: Antifungal activity against Candida krusei E28 after 24 hrs by broth microdilution method; details: E28, 24 h
Pichia kudriavzevii [11] = test: Antifungal activity against Candida krusei E28 after 48 hrs by broth microdilution method; details: E28, 48 h
Nakaseomyces glabratus [12] = test: Antifungal activity against Candida glabrata 20/I after 24 hrs by broth microdilution method
Nakaseomyces glabratus [13] = test: Antifungal activity against Candida glabrata 20/I after 48 hrs by broth microdilution method
Trichosporon beigelii [14] = test: Antifungal activity against Trichosporon beigelii 1188 after 24 hrs by broth microdilution method; details: Trichosporon beigelii, 1188, 24 h
Trichosporon beigelii [15] = test: Antifungal activity against Trichosporon beigelii 1188 after 48 hrs by broth microdilution method; details: Trichosporon beigelii, 1188, 48 h
Aspergillus fumigatus [16] = test: Antifungal activity against Aspergillus fumigatus 231 after 24 hrs by broth microdilution method; details: Aspergillus fumigatus, 231, 24 h
Aspergillus fumigatus [17] = test: Antifungal activity against Aspergillus fumigatus 231 after 48 hrs by broth microdilution method; details: Aspergillus fumigatus, 231, 48 h
Lichtheimia corymbifera [18] = test: Antifungal activity against Absidia corymbifera 272 after 24 hrs by broth microdilution method; details: Lichtheimia corymbifera, 272, 24 h
Lichtheimia corymbifera [19] = test: Antifungal activity against Absidia corymbifera 272 after 48 hrs by broth microdilution method; details: Lichtheimia corymbifera, 272, 48 h
[20] = system: Trichophyton mentagrophytes; test: Antifungal activity against Trichophyton mentagrophytes after 24 hrs by broth microdilution method
[21] = system: Trichophyton mentagrophytes; test: Antifungal activity against Trichophyton mentagrophytes after 48 hrs by broth microdilution method
[22] = system: Mycobacterium tuberculosis; test: Antimycobacterial activity against drug-sensitive Mycobacterium tuberculosis
Mycobacterium avium [23] = test: Antimycobacterial activity against Mycobacterium avium
Mycobacterium kansasii [24] = test: Antimycobacterial activity against Mycobacterium kansasii
[25] = system: Mycobacterium tuberculosis; test: Antimycobacterial activity against Mycobacterium tuberculosis H37Rv 331/88 after 14 days by micromethod; details: H37Rv 331/88, 336 h
Summary of the method: (§2)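 Micromethod in Sula semisynthetic medium, with compounds added as DMSO solutions at 1000, 500, 250, 125, 62, 32, 16, 8, 4, 2, 1, 0.5, 0.25. Inoculum dilutions: H37Rv 10^-3; M. avium 330/88 10^-5; M. kansasii 235/80 10^-4; M. kansasii 6509/96 10^-5. Incubated at 37 °C, read at 14 and 21 days, and at 7 days for M. kansasii. MIC was the lowest concentration inhibiting growth.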

[26] = system: Mycobacterium tuberculosis; test: Antimycobacterial activity against Mycobacterium tuberculosis H37Rv 331/88 after 21 days by micromethod; details: H37Rv 331/88, 504 h; summary of the method: as §2
Mycobacterium avium [27] = test: Antimycobacterial activity against multidrug-resistant Mycobacterium avium 330/88 after 14 days by micromethod; details: 330/88, 336 h; summary of the method: as §2
Mycobacterium avium [28] = test: Antimycobacterial activity against multidrug-resistant Mycobacterium avium 330/88 after 21 days by micromethod; details: 330/88, 504 h; summary of the method: as §2
Mycobacterium kansasii [29] = test: Antimycobacterial activity against Mycobacterium kansasii 235/80 after 7 days by micromethod; details: 235/80, 168 h; summary of the method: as §2
Mycobacterium kansasii [30] = test: Antimycobacterial activity against Mycobacterium kansasii 235/80 after 14 days by micromethod; details: 235/80, 336 h; summary of the method: as §2
Mycobacterium kansasii [31] = test: Antimycobacterial activity against Mycobacterium kansasii 235/80 after 21 days by micromethod; details: 235/80, 504 h; summary of the method: as §2
Mycobacterium kansasii [32] = test: Antimycobacterial activity against Mycobacterium kansasii 6509/96 after 7 days by micromethod; details: 6509/96, 168 h; summary of the method: as §2
Mycobacterium kansasii [33] = test: Antimycobacterial activity against Mycobacterium kansasii 6509/96 after 14 days by micromethod; details: 6509/96, 336 h; summary of the method: as §2
Mycobacterium kansasii [34] = test: Antimycobacterial activity against Mycobacterium kansasii 6509/96 after 21 days by micromethod; details: 6509/96, 504 h; summary of the method: as §2
Staphylococcus aureus [35] = test: Antibacterial activity against Staphylococcus aureus CCM 4516/08 after 24 hrs by broth microdilution method; details: CCM 4516/08, 24 h; summary of the method: as §1
Staphylococcus aureus [36] = test: Antibacterial activity against Staphylococcus aureus CCM 4516/08 after 48 hrs by broth microdilution method; details: CCM 4516/08, 48 h; summary of the method: as §1
Staphylococcus aureus [37] = test: Antibacterial activity against methicillin-resistant Staphylococcus aureus H5996/08 after 24 hrs by broth microdilution method; details: H5996/08, 24 h; summary of the method: as §1
Staphylococcus aureus [38] = test: Antibacterial activity against methicillin-resistant Staphylococcus aureus H5996/08 after 48 hrs by broth microdilution method; details: H5996/08, 48 h; summary of the method: as §1
[39] = system: Staphylococcus epidermidis; test: Antibacterial activity against Staphylococcus epidermidis H6966/08 after 24 hrs by broth microdilution method; details: H6966/08, 24 h; summary of the method: as §1
[40] = system: Staphylococcus epidermidis; test: Antibacterial activity against Staphylococcus epidermidis H6966/08 after 48 hrs by broth microdilution method; details: H6966/08, 48 h; summary of the method: as §1
Enterococcus sp. [41] = test: Antibacterial activity against Enterococcus sp. J14365/08 after 24 hrs by broth microdilution method; details: J14365/08, 24 h; summary of the method: as §1

In the case of `CC(=O)N[C@@H](Cc1ccccc1)C(=O)Oc1ccc(Cl)cc1C(=O)Nc1ccc(Cl)cc1`, the MIC (Enterococcus sp. [1]) is reported as > 125 µM, the MIC (Escherichia coli [2]) is reported as > 125 µM and the MIC (Escherichia coli [3]) is reported as > 125 µM. For the same molecule, the MIC (Klebsiella pneumoniae [4]) was > 125 µM, the MIC (Klebsiella pneumoniae [5]) was > 125 µM and the MIC (Candida albicans [6]) was > 125 µM. The MIC (Candida albicans [7]) was > 125 µM, the MIC (Candida tropicalis [8]) was > 125 µM and the MIC (Candida tropicalis [9]) was > 125 µM. The MIC (Pichia kudriavzevii [10]) was > 125 µM, the MIC (Pichia kudriavzevii [11]) was > 125 µM and the MIC (Nakaseomyces glabratus [12]) was > 125 µM. The MIC (Nakaseomyces glabratus [13]) was > 125 µM, the MIC (Trichosporon beigelii [14]) was 3.9 µM (≈ 1.84 µg/mL) and the MIC (Trichosporon beigelii [15]) was 3.9 µM (≈ 1.84 µg/mL). It also gave an MIC (Aspergillus fumigatus [16]) of 31.2 µM (≈ 14.7 µg/mL), an MIC (Aspergillus fumigatus [17]) of 125 µM (≈ 58.9 µg/mL) and an MIC (Lichtheimia corymbifera [18]) of 3.9 µM (≈ 1.84 µg/mL). For the same molecule, the MIC (Lichtheimia corymbifera [19]) was 15.6 µM (≈ 7.36 µg/mL), the MIC [20] was 31.2 µM (≈ 14.7 µg/mL) and the MIC [21] was 62.5 µM (≈ 29.5 µg/mL). The MIC [22] was 1 µM (≈ 0.471 µg/mL), the MIC (Mycobacterium avium [23]) was 1 µM (≈ 0.471 µg/mL) and the MIC (Mycobacterium kansasii [24]) was 1 µM (≈ 0.471 µg/mL). The MIC [25] was 4 µM (≈ 1.89 µg/mL), the MIC [26] was 4 µM (≈ 1.89 µg/mL) and the MIC (Mycobacterium avium [27]) was 8 µM (≈ 3.77 µg/mL). It also gave an MIC (Mycobacterium avium [28]) of 16 µM (≈ 7.54 µg/mL), an MIC (Mycobacterium kansasii [29]) of 4 µM (≈ 1.89 µg/mL) and an MIC (Mycobacterium kansasii [30]) of 4 µM (≈ 1.89 µg/mL). The MIC (Mycobacterium kansasii [31]) was 4 µM (≈ 1.89 µg/mL), the MIC (Mycobacterium kansasii [32]) was 2 µM (≈ 0.943 µg/mL) and the MIC (Mycobacterium kansasii [33]) was 4 µM (≈ 1.89 µg/mL). The MIC (Mycobacterium kansasii [34]) was 8 µM (≈ 3.77 µg/mL), the MIC (Staphylococcus aureus [35]) was 62.5 µM (≈ 29.5 µg/mL) and the MIC (Staphylococcus aureus [36]) was > 125 µM. The MIC (Staphylococcus aureus [37]) was 125 µM (≈ 58.9 µg/mL), the MIC (Staphylococcus aureus [38]) was > 125 µM and the MIC [39] was 125 µM (≈ 58.9 µg/mL). The MIC [40] was > 125 µM and the MIC (Enterococcus sp. [41]) was 125 µM (≈ 58.9 µg/mL).
In the case of `CC(=O)N[C@@H](Cc1ccccc1)C(=O)Oc1cc(Cl)ccc1C(=O)Nc1ccc(Cl)cc1`, the MIC (Enterococcus sp. [1]) is reported as > 125 µM, the MIC (Escherichia coli [2]) is reported as 31.2 µM (≈ 14.7 µg/mL) and the MIC (Escherichia coli [3]) is reported as > 125 µM. The MIC (Klebsiella pneumoniae [4]) was 62.5 µM (≈ 29.5 µg/mL), the MIC (Klebsiella pneumoniae [5]) was 125 µM (≈ 58.9 µg/mL) and the MIC (Candida albicans [6]) was 31.2 µM (≈ 14.7 µg/mL). The MIC (Candida albicans [7]) was > 125 µM, the MIC (Candida tropicalis [8]) was > 125 µM and the MIC (Candida tropicalis [9]) was > 125 µM. For the same molecule, the MIC (Pichia kudriavzevii [10]) was 31.2 µM (≈ 14.7 µg/mL), the MIC (Pichia kudriavzevii [11]) was > 125 µM and the MIC (Nakaseomyces glabratus [12]) was > 125 µM. The MIC (Nakaseomyces glabratus [13]) was > 125 µM, the MIC (Trichosporon beigelii [14]) was 15.6 µM (≈ 7.36 µg/mL) and the MIC (Trichosporon beigelii [15]) was 62.5 µM (≈ 29.5 µg/mL). For the same molecule, the MIC (Aspergillus fumigatus [16]) was > 125 µM, the MIC (Aspergillus fumigatus [17]) was > 125 µM and the MIC (Lichtheimia corymbifera [18]) was 7.81 µM (≈ 3.68 µg/mL). It also gave an MIC (Lichtheimia corymbifera [19]) of 7.81 µM (≈ 3.68 µg/mL), an MIC [20] of 15.6 µM (≈ 7.36 µg/mL) and an MIC [21] of 31.2 µM (≈ 14.7 µg/mL). For the same molecule, the MIC [22] was 1 µM (≈ 0.471 µg/mL), the MIC (Mycobacterium avium [23]) was 1 µM (≈ 0.471 µg/mL) and the MIC (Mycobacterium kansasii [24]) was 1 µM (≈ 0.471 µg/mL). For the same molecule, the MIC [25] was 4 µM (≈ 1.89 µg/mL), the MIC [26] was 4 µM (≈ 1.89 µg/mL) and the MIC (Mycobacterium avium [27]) was 8 µM (≈ 3.77 µg/mL). The MIC (Mycobacterium avium [28]) was 16 µM (≈ 7.54 µg/mL), the MIC (Mycobacterium kansasii [29]) was 4 µM (≈ 1.89 µg/mL) and the MIC (Mycobacterium kansasii [30]) was 4 µM (≈ 1.89 µg/mL). It also gave an MIC (Mycobacterium kansasii [31]) of 4 µM (≈ 1.89 µg/mL), an MIC (Mycobacterium kansasii [32]) of 4 µM (≈ 1.89 µg/mL) and an MIC (Mycobacterium kansasii [33]) of 8 µM (≈ 3.77 µg/mL). The MIC (Mycobacterium kansasii [34]) was 16 µM (≈ 7.54 µg/mL), the MIC (Staphylococcus aureus [35]) was 1.95 µM (≈ 0.919 µg/mL) and the MIC (Staphylococcus aureus [36]) was 15.6 µM (≈ 7.36 µg/mL). For the same molecule, the MIC (Staphylococcus aureus [37]) was 1.95 µM (≈ 0.919 µg/mL), the MIC (Staphylococcus aureus [38]) was 31.2 µM (≈ 14.7 µg/mL) and the MIC [39] was 1.95 µM (≈ 0.919 µg/mL). It also gave an MIC [40] of 31.2 µM (≈ 14.7 µg/mL) and an MIC (Enterococcus sp. [41]) of 3.9 µM (≈ 1.84 µg/mL).
